From ChEMBL document CHEMBL1123309, “Esters and lactones of phenolic amino carboxylic acids: prodrugs for iron chelation” (J Med Chem, 1986) come the findings set out here.

In data set [1] the test system is Mus musculus. The experiment in a line: BDF1 male mice were administered with 300 mg/kg orally and percent change in iron levels was determined in Feces. The class given is functional. The settings on record: route oral. Summed up: (§1)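 Hypertransfused male BDF1 mice (canine red cells, washed and heated at 50 °C for 30 min) were dosed orally for 7 days with compound in distilled water or a fine suspension with Polysorbate 80 (2% final). Daily group urine and pooled feces (1 N HCl digest, 90 °C, 30 min, triplicate) were collected, and liver and spleen were homogenized. Iron was measured by atomic absorption and reported as % change vs transfused control.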

In data set [2] the test system is Mus musculus. In words: BDF1 male mice were administered with 300 mg/kg orally and percent change in iron levels was determined in Liver. The settings on record: route oral. The data set is classed as functional. Summed up:
as §1

For data set [3], the system named is Mus musculus. The experiment in a line: BDF1 male mice were administered with 300 mg/kg orally and percent change in iron levels was determined in Spleen. The settings on record: route oral. The class given is functional. Summed up: as §1
Data set [4] concerns Mus musculus. In words: BDF1 male mice were administered with 300 mg/kg orally and percent change in iron levels was determined in Urine. The data set is classed as functional. The following applies: route oral. An outline of the steps:
as §1

Data set [5] deals with Mus musculus. In words: BDF1 male mice were administered with 400 mg/kg orally and percent change in iron levels was determined in Feces. The class given is functional. The following applies: route oral. An outline of the steps: as §1
Data set [6] has as its system Mus musculus. In words: BDF1 male mice were administered with 600 mg/kg orally and percent change in iron levels was determined in Feces. The following applies: route oral. The class given is functional. Summed up:
as §1

Data set [7] deals with Mus musculus. In words: BDF1 male mice were administered with 600 mg/kg orally and percent change in iron levels was determined in Liver. The class given is functional. The following applies: route oral. An outline of the steps: as §1
Data set [8] has as its system Mus musculus. The experiment in a line: BDF1 male mice were administered with 600 mg/kg orally and percent change in iron levels was determined in Spleen. The data set is classed as functional. The settings on record: route oral. An outline of the steps: as §1
Data set [9] concerns Mus musculus. The experiment in a line: BDF1 male mice were administered with 600 mg/kg orally and percent change in iron levels was determined in Urine. The data set is classed as functional. The settings on record: route oral. An outline of the steps: as §1
Data set [10] has as its system Mus musculus. In words: BDF1 male mice were administered with 75 mg/kg orally and percent change in iron levels was determined in Feces. The following applies: route oral. The class given is functional. An outline of the steps:
as §1

The subject of data set [11] is Mus musculus. In words: BDF1 male mice were administered with 75 mg/kg orally and percent change in iron levels was determined in Liver. The data set is classed as functional. The following applies: route oral. An outline of the steps: as §1
Data set [12] deals with Mus musculus. The experiment in a line: BDF1 male mice were administered with 75 mg/kg orally and percent change in iron levels was determined in Spleen. The data set is classed as functional. The settings on record: route oral. An outline of the steps:
as §1

Data set [13] has as its system Mus musculus. In words: BDF1 male mice were administered with 75 mg/kg orally and percent change in iron levels was determined in Urine. The class given is functional. The following applies: route oral. An outline of the steps:
as §1

Data set [14] has as its system Mus musculus. In words: BDF1 male mice were administered with 150 mg/kg orally and percent change in iron levels was determined in Spleen. The settings on record: route oral. The data set is classed as functional. An outline of the steps: (§2)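 Male BDF1 mice made iron-overloaded by transfusion of washed, heat-treated (50 °C, 30 min) canine red cells. Dosing began 2 days after the last transfusion, once daily for 7 days, in distilled water or 2% Polysorbate 80 suspension. Daily group urine was collected. Pooled feces were digested in 1 N HCl (90 °C, 30 min). Liver and spleen were homogenized in saline. Iron was measured by atomic absorption and expressed as % change vs transfused controls.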

The test system of data set [15] is Mus musculus. The experiment in a line: BDF1 male mice were administered with 150 mg/kg orally and percent change in iron levels was determined in Urine. The data set is classed as functional. The settings on record: route oral. An outline of the steps: as §2
Data set [16] deals with Mus musculus. In words: BDF1 male mice were administered with 400 mg/kg orally and percent change in iron levels was determined in Liver. The data set is classed as functional. The settings on record: route oral. Summed up:
as §1

In data set [17] the test system is Mus musculus. The experiment in a line: BDF1 male mice were administered with 400 mg/kg orally and percent change in iron levels was determined in Spleen. The settings on record: route oral. The class given is functional. An outline of the steps:
as §1

Data set [18] deals with Mus musculus. The experiment in a line: BDF1 male mice were administered with 400 mg/kg orally and percent change in iron levels was determined in Urine. The data set is classed as functional. The settings on record: route oral. Summed up: as §1
The subject of data set [19] is Mus musculus. The experiment in a line: BDF1 male mice were administered with 150 mg/kg orally and percent change in iron levels was determined in Feces. The class given is functional. The following applies: route oral. An outline of the steps:
as §2

In data set [20] the test system is Mus musculus. In words: BDF1 male mice were administered with 150 mg/kg orally and percent change in iron levels was determined in Liver. The class given is functional. The settings on record: route oral. Summed up: as §2
Data set [21] has as its system Mus musculus. The experiment in a line: BDF1 male mice were administered with the compound and number of survivors was determined at a dose 150 mg/kg peroral out of 6 tested. The data set is classed as functional. The settings on record: route oral. An outline of the steps: (§3)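 Male BDF1 mice were iron-loaded by transfusion of canine red cells. The cells were heparinised, washed twice in isotonic saline and heated at 50 °C for 30 min. Dosing started two days after the last transfusion, once daily for 7 consecutive days. Compounds were given in distilled water or as a fine aqueous suspension with Polysorbate 80 (2% final). Toxic signs were recorded daily and survivors counted per group.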

The subject of data set [22] is Mus musculus. In words: BDF1 male mice were administered with the compound and number of survivors was determined at a dose 300 mg/kg peroral out of 6 tested. The data set is classed as functional. The settings on record: route oral. Summed up: as §3
The subject of data set [23] is Mus musculus. The experiment in a line: BDF1 male mice were administered with the compound and number of survivors was determined at a dose 400 mg/kg peroral out of 10 tested. The data set is classed as functional. The following applies: route oral. Summed up:
as §3

Data set [24] deals with Mus musculus. In words: BDF1 male mice were administered with the compound and number of survivors was determined at a dose 600 mg/kg peroral out of 6 tested. The class given is functional. The following applies: route oral. An outline of the steps:
as §3

Data set [25] concerns Mus musculus. The experiment in a line: BDF1 male mice were administered with the compound and number of survivors was determined at a dose 75 mg/kg peroral out of 6 tested. The class given is functional. The settings on record: route oral. An outline of the steps: as §3
The nature of data set [26]: First order rate constant was determined Spectrophotometrically at pH 7.5.
The nature of data set [27]: Half life was determined at pH 7.5 in the presence of Fe(III) Half life was determined Spectrophotometrically.
Data set [28] deals with Mus musculus. In words: BDF1 male mice were administered with 200 mg/kg po and percent change in iron levels was determined in Feces. The data set is classed as functional. Summed up: as §1
The subject of data set [29] is Mus musculus. The experiment in a line: BDF1 male mice were administered with 200 mg/kg po and percent change in iron levels was determined in Liver. The class given is functional. Summed up:
as §1

Data set [30] has as its system Mus musculus. In words: BDF1 male mice were administered with 200 mg/kg po and percent change in iron levels was determined in spleen. The data set is classed as functional. Summed up: as §1
The subject of data set [31] is Mus musculus. In words: BDF1 male mice were administered with 200 mg/kg poand percent change in iron levels was determined in Urine. The class given is functional. An outline of the steps:
as §1

The subject of data set [32] is Mus musculus. In words: BDF1 male mice were administered with the compound and number of survivors was determined at a dose 200 mg/kg po. The class given is functional. An outline of the steps: as §3
Data set [33] deals with Mus musculus. The experiment in a line: BDF1 male mice were administered with 250 mg/kg intraperitoneally and percent change in iron levels was determined in Feces. The data set is classed as functional. The following applies: route intraperitoneal. An outline of the steps:
(§4)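 Male BDF1 mice were hypertransfused with washed, heat-treated (50 °C, 30 min) canine red cells. Starting 2 days after the last transfusion, they received one ip injection daily for 7 days, in distilled water or an aqueous suspension with Polysorbate 80 (2% final). Group urine was collected every 24 h. Feces were digested in 1 N HCl (90 °C, 30 min, triplicate). Liver and spleen were homogenized. Iron was measured by atomic absorption and reported as % change vs transfused controls.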

In data set [34] the test system is Mus musculus. The experiment in a line: BDF1 male mice were administered with 250 mg/kg intraperitoneally and percent change in iron levels was determined in Liver. The data set is classed as functional. The settings on record: route intraperitoneal. An outline of the steps:
as §4

For data set [35], the system named is Mus musculus. In words: BDF1 male mice were administered with 250 mg/kg intraperitoneally and percent change in iron levels was determined in Spleen. The class given is functional. The settings on record: route intraperitoneal. Summed up:
as §4

Data set [36] has as its system Mus musculus. The experiment in a line: BDF1 male mice were administered with 250 mg/kg intraperitoneally and percent change in iron levels was determined in Urine. The data set is classed as functional. The settings on record: route intraperitoneal. Summed up:
as §4

The test system of data set [37] is Mus musculus. In words: BDF1 male mice were administered with 250 mg/kg intraperitoneally and number of survivors was determined out of 240 tested. The data set is classed as functional. The settings on record: route intraperitoneal. An outline of the steps: as §3

Take `CC(C)OC(=O)CN(CCN(CC(=O)OC(C)C)Cc1ccccc1O)Cc1ccccc1O`: the Iron change in data set [1] is reported as -1%; in [2] it was -45%; in data set [3], -7%; in data set [4], 76%; in [5], -5%; in data set [6], 5%. Also, the Iron change in data set [7] is -56%; in data set [8] it was -27%; in data set [9], 141%; in data set [10], 1%; in data set [11], -34%; in data set [12], -10%. Also, the Iron change in data set [13] was -10%; in data set [14], 2%; in data set [15] it was 33%; in [16], -45%; in data set [17], -13%; in data set [18] it was 233%. In addition, the Iron change is 23% in data set [19] and -32% in [20]. Also, the No. of survivors in data set [21] was determined as 6; in data set [22], 6; in [23], 10; in [24], 6; in data set [25], 6. The “10E2 k1” value in data set [26] stood at 0.542 min⁻¹. Besides, the half-life in data set [27] is 2.15 h.

Consider `CC(=O)Oc1ccccc1CN(CCN(CC(=O)OC(C)(C)C)Cc1ccccc1OC(C)=O)CC(=O)OC(C)(C)C`, for which the Iron change in data set [28] was -1%; in data set [29], 16%; in data set [30] it was -6%; in data set [31], -4%. The compound also showed a No. of survivors in data set [32] of 10.

For the compound `CC(=O)N(O)CCCCCNC(=O)CCC(=O)N(O)CCCCCNC(=O)CCC(=O)N(O)CCCCCN` [DEFEROXAMINE], the Iron change in data set [33] was 7%; in data set [34], -24%; in data set [35] it was 2%; in data set [36] it was 270%. The same compound gave a No. of survivors in data set [37] of 240.

In general, half-life refers to the time needed for the level to fall by half in the phase considered.
